Bioassay records: PubChem BioAssay, Johns Hopkins Ion Channel Center
RGS4 act – potentiators or activators of RGS4 | HEK293 M3R/inducible RGS4, carbachol calcium flux Fluo4; hits give low values | B-score at 10 µM | 310,000 compounds, 0.92% hits | AID 463111;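 active = B-score of the integrated calcium signal more than 4 SD below the library mean, with starting fluorescence not abnormally high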;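 also: negative B-score means reduced calcium response which marks RGS4 activation or potentiation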
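test system = HEK293 cells with stable M3R and inducible RGS4 | schedule = recording 10 s baseline at 1 Hz, 100 s post-agonist | technique = Fluo4-AM (2 µM) calcium-flux fluorescence, kinetic read | measure = Agonist-evoked peak-minus-minimum fluorescence over baseline, integrated ratio, B score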
MrgX1 antag – human MrgX1 receptor antagonism, primary screen; Q96LB2; AID 588676; 310,000 compounds, 1.3% hits; B-score at 10 µM; MRGX1-HEK293 calcium flux, Fluo-4, BAM8-22 antagonism; hits give low values;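 active = calcium-response B-score plate-corrected more than 3 library SD below zero, starting fluorescence within 5 deviations, no agonist response on first addition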;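 also: peak minus trough fluorescence over baseline after final BAM8-22 challenge near maximal dose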
Target sequence (Q96LB2 whole entry, looked up): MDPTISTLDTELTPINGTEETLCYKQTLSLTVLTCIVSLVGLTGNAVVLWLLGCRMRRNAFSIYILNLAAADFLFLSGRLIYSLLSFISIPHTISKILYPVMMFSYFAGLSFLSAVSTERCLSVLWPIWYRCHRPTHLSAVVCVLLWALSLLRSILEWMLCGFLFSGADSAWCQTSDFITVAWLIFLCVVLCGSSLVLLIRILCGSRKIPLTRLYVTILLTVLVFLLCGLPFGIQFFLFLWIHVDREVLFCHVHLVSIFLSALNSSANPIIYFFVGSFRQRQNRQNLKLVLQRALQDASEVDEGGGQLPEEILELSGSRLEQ
MrgX1 agonist – agonists of human MrgX1 receptor | Q96LB2 | B-score at 10 µM | MrgX1-HEK293 cells, Fluo-4 calcium fluorescence, agonist mode; hits give high values | 310,000 compounds, 0.44% hits;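 active = calcium response B-score plate-corrected fluorescence ratio at least 3 library SD, with starting fluorescence B-score inside 5 SD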
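Test system: Stable human MrgX1 HEK293 cell line | Schedule: Overnight plating before 1 h dye loading | Read-out basis: Baseline-normalised fluorescence change ratio, B-scored | Detection: Kinetic calcium dye fluorescence, Fluo-4 NW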
RGS4 inh – inhibitors of human RGS4; HEK293 M3R/RGS4 inducible, Fluo-4 calcium flux; hits give high values; triggered by carbachol at its EC20; B-score at 10 µM; 310,000 compounds, 0.45% hits; AID 463165;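 active = B-score, a plate-corrected calcium signal, over three deviations above library mean, with baseline fluorescence within five deviations of library mean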;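 also: RGS4 expression induced by doxycycline in cells with stable M3 receptor; B-score is computed from the integrated fluorescence ratio over baseline after carbachol; higher B-score means a larger calcium signal and so more RGS4 inhibition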
Target sequence (P49798 whole entry, looked up): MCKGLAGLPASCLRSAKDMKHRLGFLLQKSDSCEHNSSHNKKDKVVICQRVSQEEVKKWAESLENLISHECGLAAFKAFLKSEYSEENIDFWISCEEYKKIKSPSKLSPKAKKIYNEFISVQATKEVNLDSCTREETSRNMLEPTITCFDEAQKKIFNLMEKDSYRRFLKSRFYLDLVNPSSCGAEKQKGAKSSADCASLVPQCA
MrgX1 PAM – human MrgX1 positive allosteric modulation, primary screen. Q96LB2. MrgX1-HEK293, Fluo-4 calcium flux, FDSS; hits give high values. B-score at 10 µM. 310,000 compounds, 0.63% hits;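 active = plate-corrected calcium response at least 3 library SD above typical, normal starting fluorescence, not activating the receptor alone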;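 also: compound read alongside a low EC10 to EC30 dose of BAM8-22 agonist; peak minus trough fluorescence over baseline measured at the second addition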
Numbers without * were called inactive; i = inactive; x = not tested or not shown. Shown are actives, neighbours in structure and some others; about 3.5% of the full set was active somewhere.

SMILES	RGS4 act	MrgX1 antag	MrgX1 agonist	RGS4 inh	MrgX1 PAM
Cc1cccn2c(=O)c3cc(C#N)c(=NC(=O)c4ccccc4)n(Cc4ccco4)c3nc12	i	-4.87*	i	i	i
Cc1ccc(S(=O)(=O)c2nnn3c2nc(NCCCN2CCCC2=O)c2ccccc23)cc1C	i	i	i	i	i
COC(=O)C1(C(C[N+](=O)[O-])c2ccco2)C(=O)NCC1c1ccccc1 (stereo unspecified)	i	i	41.8*	i	i
CCn1cc(CN2CCC(n3nccc3NC(=O)c3ccccc3C)CC2)cn1	i	i	i	i	i
O=C(NCCNC(=O)c1cc(Cl)ccc1Cl)c1ccco1	i	i	i	i	i
Cc1ccc(C)c(OCC(=O)Nc2nc3ccc([N+](=O)[O-])cc3s2)c1	i	-7.25*	i	i	i
CCCC(C(=O)NCc1ccco1)N(C(=O)CNS(=O)(=O)c1ccc(Cl)cc1)C1CCCC1 (stereo unspecified)	i	-6.74*	i	i	i
Cn1cccc1/C=C1\CCC/C(=C\c2cccn2C)C1=O	i	i	38*	i	i
O=C(N/N=C/c1sc2ccccc2c1O)c1cccc2ccccc12	i	-4.83*	i	i	i
CC1(c2ccccc2)NC(=O)N(CC(=O)NCc2cccc(Cl)c2)C1=O (stereo unspecified)	i	i	i	i	i
CC12CC(NC(=O)N1c1cccc(C(=O)NCc3ccc4c(c3)OCO4)c1)c1cc(Cl)ccc1O2 (stereo unspecified)	i	-6.96*	i	i	i
CCCCN(CCCC)CCCN1CC(=O)N2[C@@H](Cc3c([nH]c4ccccc34)C2(C)C)C1=O	-8.44*	i	i	i	i
C/C(=N\NC(=O)c1cccc([N+](=O)[O-])c1)c1ccncc1	i	i	i	i	i
CC(C)OC(=O)c1sc2nc(-c3ccccc3)ccc2c1N	i	i	i	i	i
COc1ccccc1C(CNC(=O)c1ccc(-c2ccccc2Cl)o1)N1CCCC1 (stereo unspecified)	-7.06*	i	i	i	i
Cn1ncc(Br)c1C(=O)NC1CCCCCCC1	i	x	x	i	x
CCOC(=O)N1CCN(C(=O)c2ccc(Cn3c(=S)[nH]c4ccc(Br)cc4c3=O)cc2)CC1	i	-5.6*	i	i	i
COc1ccccc1CNC(=O)Cn1cc([N+](=O)[O-])ccc1=O	i	i	i	i	i
COC1=C(Nc2ccccc2)C(=O)c2ccccc2C1=O	i	i	i	i	10.1*
CCN(CC)CCOC(=O)c1ccc(NC(=O)C2(c3ccccc3)CCCC2)cc1	-7.37*	i	i	i	i
C/C(=N\NC(=O)COc1ccc(C)cc1[N+](=O)[O-])c1cccs1	i	-6.52*	i	i	i
CC(NC(=O)C12CC3CC(C)(CC(C)(C3)C1)C2)c1ccncc1 (stereo unspecified)	i	i	i	i	i
COC(=O)[C@H](Cc1ccccc1)NC(=O)c1ccc2ccccc2n1	i	i	i	i	i
Nc1ncnc2c1ncn2[C@@H]1O[C@H](CO)C[C@@H]1O	i	i	i	i	i
COc1ccc(C2=NN(C(=O)C(O)c3ccccc3)C(O)(C(F)(F)F)C2)cc1 (stereo unspecified)	i	i	29.4*	i	i
SMILES	RGS4 act	MrgX1 antag	MrgX1 agonist	RGS4 inh	MrgX1 PAM
CCc1nnc(NC(=O)c2cc([N+](=O)[O-])ccc2N2CCOCC2)s1	i	-6.28*	i	i	i
O=C1c2ccccc2C(=O)N1Nc1ccccc1	i	i	i	i	i
Cc1cc(C)n(-c2ccc(C(F)(F)F)cc2[N+](=O)[O-])n1	-9.29*	i	i	i	i
COc1ccccc1NC(=O)/C(C#N)=C/c1cc([N+](=O)[O-])ccc1N1CCCC1	i	-6.62*	i	i	i
COc1ccc(C(=O)NC(=S)NNC(=O)c2ccccc2C)cc1	i	i	62.1*	i	i
COc1ccc(OCCCC(=O)N(C)CC(=O)Nc2ccccc2Cl)cc1	i	i	i	i	i
COC(=O)Cn1c(=NC(=O)c2ccc(Cl)s2)sc2cc(C)ccc21	i	-5.89*	i	i	i
COc1ccc(OCc2cc(C(=O)NC3CCOC(C)(C)C3)no2)c2ccccc12 (stereo unspecified)	i	i	i	i	i
CCn1cc(/C=C(\NC(=O)c2ccc(OC)c(OC)c2)C(=O)NCCCN2CCOCC2)c2ccccc21	i	x	x	i	x
Cc1ccc(OCc2nc(-c3ccc(Cl)cc3)n[nH]2)cc1	i	i	i	i	i
CCOc1ccc(S(=O)(=O)N2CCC(C(=O)N3CCN(c4ccccc4F)CC3)CC2)cc1C	-7.24*	i	i	i	i
O=c1[nH]c(/C=C/c2ccc(Br)cc2)nc2ccccc12	i	i	i	i	i
C=CCn1c(Sc2ncc([N+](=O)[O-])s2)n[nH]c1=O	-8.04*	-9.16*	i	i	i
CCCOC(=O)c1c(NC(=O)/C=C/c2cnn(C)c2C)sc(C(=O)OCC)c1C	i	-4.57*	i	i	i
COc1ccc2nc(-c3ccccc3)nc(SCC(=O)NCC3CCCO3)c2c1 (stereo unspecified)	i	i	i	i	i
COc1ccccc1/C=C/CN1CCCC(CCC(=O)NCc2ccc(F)c(F)c2)C1 (stereo unspecified)	i	i	i	i	i
CC(C)(C)[C@H]1C=C(C(=O)O)O[C@@H](OCc2ccc(CO)cc2)C1	i	i	i	i	i
CCOC(=O)CSc1nc(N)c(C#N)c(-c2ccc(OC)cc2)c1C#N	i	-5.8*	i	i	i
CCCS(=O)(=O)N1CCc2ccc(NC(=O)C3CCCO3)cc2C1 (stereo unspecified)	i	i	i	i	i
Cc1onc(-c2ccccc2)c1C(=O)NNC(=O)c1ccccc1O	i	i	i	i	i
O=C(CS(=O)(=O)c1ccccc1)c1cc2cc(F)ccc2oc1=O	i	i	60.9*	i	i
Cc1ccc2nc(N(CCCN(C)C)C(=O)c3cc(-c4cccs4)nc4ccccc34)sc2c1	-7.76*	i	i	i	i
N#C/C(=C(/O)COC(=O)Cc1c[nH]c2ccccc12)c1nc2ccccc2[nH]1	i	-4.93*	i	i	i
CCN1CCC2(CC1)N=C(c1ccc(F)cc1)C(=S)N2	-7.41*	i	i	i	i
